Measured values reported in ChEMBL document CHEMBL1127318, “Hypoxia-selective antitumor agents. 8. Bis(nitroimidazolyl)alkanecarboxamides: a new class of hypoxia-selective cytotoxins and hypoxic cell radiosensitisers” (J Med Chem, 1994).

How the values were obtained:
[1] = tested on: CHO-AA8; test: Concentration required to reduce AA8 cell numbers to 50% of controls in a growth inhibition microassay; assay type: functional, cell-based; settings: Cricetulus griseus
How it was run: (§1)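 Cells kept as log-phase monolayers in antibiotic-free Alpha MEM with 10% heat-inactivated FCS. Per well: 200 AA8, 300 UV4, 50 EMT6 or 1000 FME cells. Drug added 24 h after seeding and removed after 18 h. Cell mass (protein, methylene blue absorbance) read 72–78 h after washout. IC50 = concentration giving 50% of the mean of eight controls on the same plate.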

[2] = tested on: CHO-AA8; test: Compound concentration at which sensitizer enhancement ratio =1.6 under hypoxia.; assay type: functional, Cricetulus griseus
How it was run: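 Stirred AA8 suspensions gassed 60 min with 5% CO2 in N2. Drug added 30 min before ⁶⁰Co irradiation at 37 °C (ca. 2 Gy/min, typically 6 Gy steps). Clonogenic survival taken against unirradiated cells from the same culture. Linear-quadratic fit gives D10; SER = D10 without/with drug, determined over a range of concentrations to estimate C1.6. Only concentrations with minimal drug toxicity during irradiation were used.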

[3] = tested on: CHO-AA8; test: (§2) Compound concentration required to reduce cell survival to 10% of control values under hypoxic condition; assay type: cell-based, Cricetulus griseus; settings: chinese hamster
How it was run: (§3)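 Chinese hamster AA8 cells at plateau phase, 10⁶/mL, in magnetically stirred 10-mL suspensions. Gassed continuously with 5% CO₂ in N₂ (hypoxic) or in air (aerobic); cells and drug preequilibrated under the gas for 60 min. Clonogenic plating efficiency read every 0.5–1 h for up to 8 h at several drug concentrations. Concentration × time for 10% survival (CT10) estimated at each concentration.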

[4] = tested on: CHO-AA8; test: (§4) In vitro therapeutic index (aerobic IC50 / hypoxic C1.6); assay type: functional, Cricetulus griseus
How it was run: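 C1.6 is the concentration giving SER 1.6 in hypoxic stirred AA8 suspensions exposed to drug for 30 min before ⁶⁰Co irradiation at 37 °C.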

[5] = tested on: EMT6; test: Aerobic cytotoxicity against murine mammary carcinoma EMT6 cells in a growth inhibition microassay; assay type: functional, Mus musculus; how it was run: as §1
[6] = tested on: FME; test: Aerobic cytotoxicity against human melanoma FME cells in a growth inhibition microassay; assay type: functional; how it was run: as §1
[7] = tested on: UV4; test: Aerobic cytotoxicity against UV4 cells in a growth inhibition microassay; assay type: functional, Cricetulus griseus; how it was run: as §1
[8] = The ratio of aerobic CT10 to hypoxic CT10.; assay type: functional
How it was run: (§5)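 Clonogenic assay on stirred plateau-phase AA8 suspensions (10⁶/mL), gassed with 5% CO₂ in air or in N₂ after 60 min preequilibration. Survival sampled every 0.5–1 h up to 8 h at several drug concentrations. CT10 taken at each concentration. Interpolated aerobic CT10 divided by hypoxic CT10 at the same time; ranges cover 1–8 h exposure.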

[9] = tested on: CHO-AA8; test: Average intracellular compound concentration when the hypoxic SER=1.6.; assay type: functional, Cricetulus griseus
How it was run: (§6)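 Hypoxic stirred AA8 suspensions (10⁷ cells) incubated 30 min at the C1.6 concentration. Cells and supernatant separated by centrifugation and extracted into MeCN. Drug measured by C18 HPLC with formate pH 4.5/MeCN gradient, absorbance 320 nm. Values corrected for recovery using spiked medium or lysed pellets. Mean intracellular concentration calculated assuming 11.6 µL cell water and 1.1 µL pellet extracellular water per 10⁷ cells.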

[10] = as §4; assay type: cell-based, Cricetulus griseus; settings: chinese hamster, CHO-AA8 cells; read-out: TI
How it was run: (§7)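 Hypoxic C1.6: stirred AA8 gassed with 5% CO₂/N₂ 60 min, drug 30 min, ⁶⁰Co irradiation at 37 °C (~2 Gy/min). D10 from linear-quadratic fit; concentration giving SER 1.6 interpolated. Index = IC50/C1.6.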

[11] = Partition coefficient (logP); assay type: physicochemical; settings: octanol/water
How it was run: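 log P octanol computed with CLOGP rather than measured.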

[12] = Ratio of mean intracellular to extracellular compound concentration determined under hypoxic condition.; assay type: functional, cell-based
How it was run: (§8)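 AA8 suspension (10⁷ cells) made hypoxic with 5% CO₂ in N₂, exposed 30 min at 37 °C to drug at the C1.6. Supernatant and lysed pellet extracted in MeCN. Assayed by C18 HPLC (formate pH 4.5/MeCN gradient, 320 nm), corrected for spiked recoveries. Intracellular level from 11.6 µL cell water/10⁷ cells, with [¹⁴C]sucrose and ³H₂O spaces. Result expressed as Ci/Ce.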

[13] = tested on: CHO-AA8; test: Average intracellular compound concentration where the hypoxia sensitizer enhancement ratio (SER)=1.6; assay type: functional, Cricetulus griseus; how it was run: as §6
[14] = tested on: CHO-AA8; test: Average intracellular compound concentration where the sensitizer enhancement ratio (SER)=1.6 under hypoxia; assay type: functional, Cricetulus griseus; how it was run: as §6
[15] = Ratio of mean intracellular to extracellular compound concentration determined under hypoxic conditions 30 mins after exposure to compound at C1.6 concentration; assay type: functional, cell-based; how it was run: as §8
[16] = The ratio of aerobic CT10 to hypoxic CT10; assay type: functional; how it was run: as §5
[17] = tested on: CHO-AA8; test: Average intracellular compound concentration when the hypoxic SER=1.6; assay type: functional, Cricetulus griseus; how it was run: as §6
[18] = tested on: CHO-AA8; test: Compound concentration required to reduce cell survival to 10% of control values under hypoxic condition.; assay type: cell-based, Cricetulus griseus; settings: chinese hamster; how it was run: as §3
[19] = tested on: CHO-AA8; test: as §2; assay type: functional, Cricetulus griseus
How it was run: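 Plateau-phase AA8 cells (10⁶/mL) in magnetically stirred 10-mL cultures, gassed continuously with N2 plus 5% CO2. Cells and drug pre-equilibrated 60 min. Clonogenic plating every 0.5–1 h for up to 8 h at several concentrations. CT10 (concentration × time for 10% survival) estimated at each concentration.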

[20] = as §4; assay type: functional; how it was run: as §7

SMILES | IC50 [1] | C1.6 [2] | CT10 [3] | TI [4] | Hypersensitivity factor [5] | Hypersensitivity factor [6] | Hypersensitivity factor [7] | Ratio [8] | C1.6 [9] | selectivity ratio [10] | logP [11] | Uptake ratio [12] | C1.6 [13] | C1.6 [14] | Uptake ratio [15] | Ratio [16] | C1.6 [17] | CT10 [18] | CT10 [19] | TI [20]
O=[N+]([O-])c1nccn1CC(O)CNCCBr (centres undefined) | 0.15 mM | 0.13 mM | 0.18 mM-hr | 1.1 | 1.6 | 1 | 5.9 | 20 |  |  |  |  |  |  |  |  |  |  |  | 
Cc1ncc([N+](=O)[O-])n1CCNC(=O)CCn1ccnc1[N+](=O)[O-] | 5.5 mM | 0.7 mM | 12 mM-hr |  | 2.5 | 2.9 | 0.9 | > 7 | 0.42 mM | 7.9 | -0.99 | 0.6 |  |  |  |  |  |  |  | 
O=C(CCCn1ccnc1[N+](=O)[O-])NCCn1cncc1[N+](=O)[O-] | > 4.2 mM | 0.9 mM | 0.8 mM-hr |  | >1.7 | >2.1 |  | > 30 | 0.27 mM | > 4.7 | -1.55 | 0.3 |  |  |  |  |  |  |  | 
Cc1ncc([N+](=O)[O-])n1CCO [METRONIDAZOLE] | 23 mM |  | 100 mM-hr |  | 1 | 1 | 1 |  |  | 1.7 |  |  | 17.3 mM | 13.3 mM | 1.3 | 5 |  |  |  | 
Cc1ncc([N+](=O)[O-])n1CCNC(=O)Cn1ccnc1[N+](=O)[O-] | 4.7 mM | 1.08 mM | 11 mM-hr |  | 2.2 | 2.1 | 1 | 2.4 | 0.54 mM | 4.3 | -1.03 | 0.5 |  |  |  |  |  |  |  | 
O=C(CCCn1ccnc1[N+](=O)[O-])NCCn1ccnc1[N+](=O)[O-] |  | 1.54 mM | 3.4 mM-hr |  |  |  |  | > 6 |  | 1.7 | -1.55 | 0.5 |  |  |  |  | 0.77 mM |  |  | 
Cc1ncc([N+](=O)[O-])n1CCNC(=O)CCCn1ccnc1[N+](=O)[O-] | 7.2 mM | 0.63 mM | 0.37 mM-hr |  | 1.3 | 4.6 | 1.4 | 8 | 0.21 mM | 11 | -1.28 | 0.33 |  |  |  |  |  |  |  | 
Cc1ncc([N+](=O)[O-])n1CCNC(=O)Cn1c([N+](=O)[O-])cnc1C | 7.7 mM | 2.7 mM |  |  | 4.4 | 2.3 | 1 | 2 | 4.1 mM | 2.8 | -0.76 | 1.5 |  |  |  |  |  | 50 mM-hr |  | 
O=C(CCCn1ccnc1[N+](=O)[O-])NCCn1cnc([N+](=O)[O-])c1 |  | >1.1 mM | > 15 mM-hr |  |  |  |  |  | >0.36 mM | < 1.6 | -1.55 |  |  |  |  |  |  |  |  | 
Cc1ncc([N+](=O)[O-])n1CCNC(=O)CCCCCn1ccnc1[N+](=O)[O-] |  | 0.65 mM |  |  |  |  |  | > 17 | 0.36 mM | 1.2 | -0.22 | 0.55 |  |  |  |  |  |  | 1.5 mM-hr | 
Cc1ncc([N+](=O)[O-])n1CCNC(=O)CCCCn1ccnc1[N+](=O)[O-] | 3.8 mM | 0.93 mM | 6 mM-hr |  | 1.7 | 3.5 | 1.2 | > 7 | 0.48 mM | 4 | -0.79 | 0.52 |  |  |  |  |  |  |  | 
O=C(CCn1ccnc1[N+](=O)[O-])NCCCn1ccnc1[N+](=O)[O-] | 6.1 mM |  | 2.5 mM-hr |  | 3.5 | 3.9 | 1.2 | 6.5 |  |  | -1.55 |  |  |  |  |  |  |  |  | 
COCC(O)Cn1ccnc1[N+](=O)[O-] (centres undefined) [MISONIDAZOLE] |  |  |  |  | 3.6 | 1.9 | 1.4 | 25 |  |  |  |  | 0.4 mM | 0.43 mM | 0.9 |  |  | 8.3 mM-hr |  | 28
O=C(CCCn1ccnc1[N+](=O)[O-])NCCn1ccnc1 | 24 mM |  |  |  | 4.2 | 3 | 1.3 | 8 |  |  | 1.32 |  | 1.32 mM | 4 mM | 0.33 |  |  | 26 mM-hr |  | 6
